From ChEMBL document CHEMBL2331353, “Synthesis and biological evaluation of some novel resveratrol amide derivatives as potential anti-tumor agents” (Eur J Med Chem, 2013) come the findings set out here.

One assay has as its system A549. The assay can be described thus: Antitumor activity against human A549 cells assessed as inhibition of cell proliferation after 48 hrs by MTT assay. It is filed as functional, cell-based. Particulars: A549, 48 h. The method in brief:
(§1)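 Cells grown to log phase in RPMI 1640 with 10% FBS, seeded at 2×10^4 cells/mL and preincubated 24 h at 37 °C, 5% CO2. Compounds at preset concentrations added (6 wells), celecoxib as positive reference, 48 h exposure. MTT (2.5 mg/mL in PBS) for 4 h, then SDS/isobutanol/HCl extraction overnight at 37 °C. OD read at 570 nm. Triplicate wells per concentration, at least three independent runs.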
(In general: Tetrazolium assays rely on reduction of a dye to a coloured formazan, in cell work by metabolically active cells.)

The target in assay [1] is T1, Prostaglandin G/H synthase 2 (Homo sapiens, UniProt P35354).
T1 sequence (P35354 whole entry): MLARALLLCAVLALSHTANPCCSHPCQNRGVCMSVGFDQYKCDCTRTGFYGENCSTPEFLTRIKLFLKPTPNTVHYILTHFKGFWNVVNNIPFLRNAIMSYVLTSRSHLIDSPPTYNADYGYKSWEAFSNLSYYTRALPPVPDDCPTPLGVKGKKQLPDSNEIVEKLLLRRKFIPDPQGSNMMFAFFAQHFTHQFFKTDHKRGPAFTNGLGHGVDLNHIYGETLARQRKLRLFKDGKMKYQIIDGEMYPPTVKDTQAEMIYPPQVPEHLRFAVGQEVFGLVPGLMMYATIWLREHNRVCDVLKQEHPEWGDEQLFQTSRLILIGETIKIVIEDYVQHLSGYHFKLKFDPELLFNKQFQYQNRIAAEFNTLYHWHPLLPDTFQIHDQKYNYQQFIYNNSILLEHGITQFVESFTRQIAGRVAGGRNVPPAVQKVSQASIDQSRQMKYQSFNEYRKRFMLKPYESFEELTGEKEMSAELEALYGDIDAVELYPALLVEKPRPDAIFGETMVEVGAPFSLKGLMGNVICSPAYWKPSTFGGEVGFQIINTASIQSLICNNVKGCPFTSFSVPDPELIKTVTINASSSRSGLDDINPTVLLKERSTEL
In words: Inhibition of COX-2 (unknown origin) by chemiluminescence assay.

The test system of another assay is MCF7. The assay can be described thus: Antitumor activity against human MCF7 cells assessed as inhibition of cell proliferation after 48 hrs by MTT assay. Format: functional, cell-based. Particulars: MCF7, 48 h. The method in brief:
as §1

For assay [2], the target named is T2, Prostaglandin G/H synthase 2 (Mus musculus, UniProt Q05769).
T2 sequence (Q05769 whole entry): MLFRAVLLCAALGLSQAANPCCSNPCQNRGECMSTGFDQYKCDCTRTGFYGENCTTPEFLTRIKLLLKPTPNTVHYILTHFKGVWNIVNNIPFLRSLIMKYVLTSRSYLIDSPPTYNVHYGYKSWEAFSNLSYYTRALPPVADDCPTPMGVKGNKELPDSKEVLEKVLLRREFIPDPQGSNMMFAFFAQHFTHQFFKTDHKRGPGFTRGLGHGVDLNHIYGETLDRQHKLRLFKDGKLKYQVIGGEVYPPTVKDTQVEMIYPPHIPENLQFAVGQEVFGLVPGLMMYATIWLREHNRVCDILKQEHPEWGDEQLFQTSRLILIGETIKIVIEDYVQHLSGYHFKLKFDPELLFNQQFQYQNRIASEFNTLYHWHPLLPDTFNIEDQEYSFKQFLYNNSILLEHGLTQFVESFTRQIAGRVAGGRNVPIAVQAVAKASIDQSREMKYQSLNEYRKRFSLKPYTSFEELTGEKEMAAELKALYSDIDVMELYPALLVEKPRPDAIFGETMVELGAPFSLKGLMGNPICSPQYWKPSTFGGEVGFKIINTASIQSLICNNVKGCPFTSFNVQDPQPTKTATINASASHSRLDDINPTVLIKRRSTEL
The assay can be described thus: Inhibition of COX-2 in mouse RAW264.7 cells assessed as decrease in LPS-induced PGE2 production. Format: cell-based.

In another assay the test system is B16-F10. The assay can be described thus: Antitumor activity against mouse B16F10 cells assessed as inhibition of cell proliferation after 48 hrs by MTT assay. Particulars: B16-F10, 48 h. Format: functional, cell-based. The method in brief:
as §1

Assay [3] deals with Prostaglandin G/H synthase 1 (Homo sapiens, UniProt P23219). In words: Inhibition of COX-1 (unknown origin) by chemiluminescence assay.
Chain of Prostaglandin G/H synthase 1 (P23219 whole entry): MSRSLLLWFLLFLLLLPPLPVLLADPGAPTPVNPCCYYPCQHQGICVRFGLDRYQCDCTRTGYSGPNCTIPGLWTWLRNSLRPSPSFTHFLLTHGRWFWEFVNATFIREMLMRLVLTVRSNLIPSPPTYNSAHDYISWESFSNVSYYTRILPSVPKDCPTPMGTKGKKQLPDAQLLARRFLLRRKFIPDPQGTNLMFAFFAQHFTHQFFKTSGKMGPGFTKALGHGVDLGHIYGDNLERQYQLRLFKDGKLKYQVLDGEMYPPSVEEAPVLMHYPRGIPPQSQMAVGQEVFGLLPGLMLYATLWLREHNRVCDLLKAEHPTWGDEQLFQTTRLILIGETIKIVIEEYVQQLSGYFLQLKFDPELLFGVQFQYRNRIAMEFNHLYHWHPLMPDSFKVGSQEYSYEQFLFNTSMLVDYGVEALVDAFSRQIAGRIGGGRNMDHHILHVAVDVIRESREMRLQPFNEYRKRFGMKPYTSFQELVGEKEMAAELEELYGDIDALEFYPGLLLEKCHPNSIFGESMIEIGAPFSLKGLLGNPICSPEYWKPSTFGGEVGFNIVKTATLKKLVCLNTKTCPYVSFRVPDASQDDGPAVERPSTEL

On to `COc1ccc(/C=C/c2cc(OC)cc(OC)c2/C=C/C(=O)N2CCCCC2C)cc1` (centres undefined), for which the IC50 in the assay on A549 was 5.77 µM; in assay [1], 6.69 µM; with MCF7, 4.35 µM; in assay [2] it was 2.44 µM; in the assay with B16-F10 it was 7.66 µM; in assay [3], greater than 50 µM.

As for `COc1ccc(/C=C/c2cc(OC)cc(OC)c2/C=C/C(=O)NC2CCCCC2)cc1`, the IC50 with A549 is 3.61 µM; in assay [1], 5.09 µM; in the assay on MCF7, 2.63 µM; in assay [2], 1.98 µM; in the assay on B16-F10, 5.48 µM; in assay [3], greater than 50 µM.

With `COc1ccc(/C=C/c2cc(OC)cc(OC)c2/C=C/C(=O)N2CCCCC2)cc1`, the IC50 with A549 was 10.6 µM; in assay [1] it was 23.2 µM; in the assay on MCF7, 6.05 µM; in assay [2], 15.3 µM; in the assay with B16-F10, 9.75 µM; in assay [3], greater than 50 µM.

For `CCC1CCCCN1C(=O)/C=C/c1c(/C=C/c2ccc(OC)cc2)cc(OC)cc1OC` (centres undefined), the IC50 was 5.6 µM in the assay on A549; 10.3 µM in assay [1]; 5.24 µM in the assay on MCF7; 6.27 µM in assay [2]; 7.38 µM with B16-F10; greater than 50 µM in assay [3].

On to `CCC(C)NC(=O)/C=C/c1c(/C=C/c2ccc(OC)cc2)cc(OC)cc1OC` (centres undefined), for which the IC50 is 3.95 µM with A549; 4.56 µM in assay [1]; 3.43 µM with MCF7; 2.09 µM in assay [2]; 4.38 µM in the assay on B16-F10; greater than 50 µM in assay [3].

Take `COc1ccc(/C=C/c2cc(OC)cc(OC)c2/C=C/C(=O)N2CCOCC2)cc1`: the half-maximal inhibitory concentration (IC50) was 2.32 µM with A549; 1.88 µM in assay [1]; 3.31 µM in the assay with MCF7; 0.85 µM in assay [2]; 3.08 µM with B16-F10; greater than 50 µM in assay [3].

Turning to `COc1ccc(/C=C/c2cc(OC)cc(OC)c2/C=C/C(=O)N(CC(C)C)CC(C)C)cc1`, the IC50 in the assay on A549 was 3.35 µM; in assay [1], 6.84 µM; in the assay with MCF7 it was 2.39 µM; in assay [2], 2.56 µM; with B16-F10 it was 4.85 µM; in assay [3], greater than 50 µM.

As to `COc1ccc(/C=C/c2cc(OC)cc(OC)c2/C=C/C(=O)NCC(C)C)cc1`, the IC50 is 10.4 µM in the assay with A549; 15.1 µM in assay [1]; 5.29 µM in the assay with MCF7; 6.12 µM in assay [2]; 12.7 µM in the assay on B16-F10; greater than 50 µM in assay [3].

Turning to `COc1ccc(/C=C/c2cc(OC)cc(OC)c2/C=C/C(=O)NCCCN2CCOCC2)cc1`, the IC50 in the assay on A549 is 4.22 µM; in assay [1] it was 8.92 µM; in the assay with MCF7, 4.15 µM; in assay [2] it was 3.68 µM; with B16-F10, 6.83 µM; in assay [3], greater than 50 µM.

As to `C=CCN(CC=C)C(=O)/C=C/c1c(/C=C/c2ccc(OC)cc2)cc(OC)cc1OC`, the IC50 turned out to be 5.89 µM with A549; 8.01 µM in assay [1]; 3.22 µM in the assay with MCF7; 3.28 µM in assay [2]; 8.18 µM in the assay on B16-F10; 35 µM in assay [3].

On to `Cc1ccc(-c2cc(C(F)(F)F)nn2-c2ccc(S(N)(=O)=O)cc2)cc1` [CELECOXIB], for which the half-inhibitory concentration (IC50) with A549 is 15.6 µM.

For `COc1ccc(/C=C/c2cc(OC)cc(OC)c2/C=C/C(=O)N(C)C)cc1`, the IC50 in the assay with A549 is 6 µM; in assay [1] it was 13 µM; in the assay on MCF7, 6.86 µM; in assay [2], 4.36 µM; in the assay with B16-F10, 5.78 µM; in assay [3], greater than 50 µM.

On to `COc1ccc(/C=C/c2cc(OC)cc(OC)c2/C=C/C(=O)NC(C)C)cc1`, for which the 50% inhibitory concentration (IC50) with A549 was determined as 2.36 µM; in assay [1], 2.01 µM; in the assay on MCF7, 2.56 µM; in assay [2], 0.72 µM; in the assay on B16-F10 it was 4.02 µM; in assay [3], 40.4 µM.

Consider `COc1ccc(/C=C/c2cc(OC)cc(OC)c2/C=C/C(=O)NCCCCl)cc1`, for which the half-inhibitory concentration (IC50) worked out at 1.98 µM in the assay on A549; 1.27 µM in assay [1]; 1.98 µM in the assay with MCF7; 0.39 µM in assay [2]; 2.78 µM in the assay on B16-F10; 38.4 µM in assay [3].

Broadly, the IC50 is the concentration at which inhibition is half-maximal.
